In ChEMBL document CHEMBL3856222, “Design, structure activity relationship, cytotoxicity and evaluation of antioxidant activity of curcumin derivatives/analogues” (Eur J Med Chem, 2016):
Counter-ions that a name gives are not always drawn.

Tests used:
[1] = Antioxidant activity assessed as nitric oxide radical scavenging activity at 50 uM incubated in dark for 20 mins relative to control; type: functional
[2] = Cytotoxicity against human HeLa cells assessed as decrease in cell viability after 48 hrs by MTT assay; type: functional, cell-based
How it was run: (§1)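 Cells seeded at 2 x 10^3 per well in MEM with 10% FBS and left to attach for 24 h. Exposed 48 h to 5, 10, 20, 50, 100 and 200 µM (printed µM/mL). Controls got medium with 0.2% DMSO. Duplicate treatments. After PBS wash, MTT (stock 1 mg/mL) added for 4 h at 37 °C. Formazan dissolved in DMSO and OD read at 590 nm.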

[3] = Antioxidant activity assessed as nitric oxide radical scavenging activity at 2 uM incubated in dark for 20 mins relative to control; type: functional
[4] = Antioxidant activity assessed as DPPH free radical scavenging activity at 2 uM incubated in dark for 20 mins relative to control; type: functional
How it was run: (§2)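 Compounds dissolved in DMSO and diluted in 100 mM Tris–HCl (pH 7.4). DPPH (0.1 mM in methanol) added with vigorous shaking, then held in the dark at room temperature for 20 min. Absorbance read at 517 nm with DMSO baseline correction. Compound-free control prepared the same way. Run in triplicate.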

[5] = Antioxidant activity assessed as nitric oxide radical scavenging activity at 20 uM incubated in dark for 20 mins relative to control; type: functional
[6] = Cytotoxicity against human QG56 cells assessed as decrease in cell viability after 48 hrs by MTT assay; type: functional, cell-based; details: QG-56, 48 h; how it was run: as §1
[7] = Antioxidant activity assessed as nitric oxide radical scavenging activity at 10 uM incubated in dark for 20 mins relative to control; type: functional
[8] = Antioxidant activity assessed as DPPH free radical scavenging activity at 20 uM incubated in dark for 20 mins relative to control; type: functional; how it was run: as §2
[9] = Antioxidant activity assessed as DPPH free radical scavenging activity at 10 uM incubated in dark for 20 mins relative to control; type: functional; how it was run: as §2
[10] = Cytotoxicity against human HCT116 cells assessed as decrease in cell viability after 48 hrs by MTT assay; type: functional, cell-based; details: HCT-116, 48 h; how it was run: as §1
[11] = Antioxidant activity assessed as DPPH free radical scavenging activity at 50 uM incubated in dark for 20 mins relative to control; type: functional; how it was run: as §2

Row | Structure (SMILES) | Activity [1] | IC50 [2] | Activity [3] | Activity [4] | Activity [5] | IC50 [6] | Activity [7] | Activity [8] | Activity [9] | IC50 [10] | Activity [11]
1 | COc1cc(/C=C/C(=O)C2=C(/C=C/c3ccc(O)c(OC)c3)NC(=O)NC2c2ccc(N(C)C)cc2)ccc1O (stereo not given) | 89.2% | 25 µM | 28.2% | 17.9% | 82.2% | 12.5 µM | 69.9% | 48% | 37.6% | 12.5 µM | 56%
2 | COc1cc(/C=C/C(=O)C2=C(/C=C/c3ccc(O)c(OC)c3)NC(=O)NC2c2ccccc2O)ccc1O (stereo not given) | 88% | 50 µM | 29.9% | 33.6% | 80.9% | 100 µM | 71% | 81% | 73.6% | 100 µM | 88.9%
3 | COc1cc(/C=C/C(=O)C2=C(/C=C/c3ccc(O)c(OC)c3)NC(=O)NC2c2ccc(O)cc2)ccc1O (stereo not given) | 86.2% | 25 µM | 33.3% | 25% | 80.1% | 50 µM | 72% | 84.6% | 75% | 100 µM | 90.3%
4 | COc1cc(/C=C/C(=O)C2=C(/C=C/c3ccc(O)c(OC)c3)NC(=O)NC2c2cccc([N+](=O)[O-])c2)ccc1O (stereo not given) | 48% | 100 µM | 10.2% | 17% | 33% | 25 µM | 19.9% | 66.3% | 51.2% | 50 µM | 71%
5 | COc1cc(/C=C/C(=O)C2=C(/C=C/c3ccc(O)c(OC)c3)NC(=O)NC2c2ccc(C)cc2)ccc1O (stereo not given) | 52.2% | 100 µM | 15.5% | 17.2% | 36.3% | 100 µM | 23.9% | 38.2% | 29.9% | 12.5 µM | 46%
6 | COc1cc(/C=C/C(=O)C2=C(/C=C/c3ccc(O)c(OC)c3)NC(=S)NC2c2ccccc2O)ccc1O (stereo not given) | 88.5% | 25 µM | 34% | 25% | 79.9% | 50 µM | 70.8% | 72.3% | 60.2% | 100 µM | 86.3%
7 | COc1cc(/C=C/C(=O)C2=C(/C=C/c3ccc(O)c(OC)c3)NC(=O)NC2c2ccccc2Cl)ccc1O (stereo not given) | 56% | 100 µM | 16.6% | 20.2% | 38.7% | 100 µM | 23% | 46% | 40% | 50 µM | 55.5%
8 | COc1cccc2c1C(=O)c1c(O)c3c(c(O)c1C2=O)C[C@@](O)(C(=O)CO)C[C@@H]3O[C@H]1C[C@H](N)[C@H](O)[C@H](C)O1 [DOXORUBICIN HYDROCHLORIDE] |  | 2.5 µM |  |  |  | 2.5 µM |  |  |  | 5 µM | 
